Assay results taken from ChEMBL document CHEMBL3244051, “15,15-Ketals of natural prostaglandins and prostaglandin analogues. Synthesis and biological activities” (1978).
Active and inactive are the calls of the source. The rule behind the calls is not given here.

How the values were obtained:
Rattus norvegicus [1] = experiment: Abortifacient activity in sc dosed early pregnant Wistar rat assessed as decrease in serum progesterone level administered in benzyl benzoate and castor oil on day 4 to day 7 of gestation measured on day 3, 5, 7 and 9 of gestation by RIA relative to PGF2alpha; assay type: functional
Outline: (§1)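 Female Wistar rats mated at proestrus; sperm in vaginal smear next day defines day 1 of gestation. Dosed sc in 0.2 mL oil (benzyl benzoate:castor oil 1:3) on days 4–7; 4 rats/group. Orbital plexus blood taken days 3, 5, 7, 9 for serum progesterone by RIA; rats killed day 9, uteri inspected for abortion.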

[2] = […] activity in rat uterus assessed as uterine contraction relative to PGF2alpha; assay type: functional
Outline: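 Isolated rat uterine horns held in salt solution matching extracellular fluid; contractions recorded isotonically as length change. One horn of each animal received test agent, the other the reference, in separate organ baths; n = 4 paired comparisons. Contraction height (mm) analysed by analysis of variance.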

Ileum = experiment: Contraction of guinea pig ileum relative to PGF2alpha; assay type: functional, Cavia porcellus
Rattus norvegicus [3] = experiment: Abortifacient activity in sc dosed early pregnant Wistar rat assessed as decrease in serum progesterone level measured per animal administered in benzyl benzoate and castor oil on day 4 to day 7 of gestation measured on day 3, 5, 7 and 9 of gestation by RIA; assay type: functional; outline: as §1

| SMILES | fold change (FC) (Rattus norvegicus [1]) | fold change (FC) [2] | fold change (FC) (Ileum) | Activity (Rattus norvegicus [1]) | Activity (Rattus norvegicus [3]) |
| --- | --- | --- | --- | --- | --- |
| CCCCCC1(/C=C/[C@@H]2[C@@H](C/C=C\CCCC(=O)OC)[C@@H](O)C[C@H]2O)OCCO1 | 1 | 5 | 0.1 | – | – |
| COC(=O)CCC/C=C\C[C@@H]1[C@@H](/C=C/C2(c3ccc(Cl)cc3)OCCO2)[C@H](O)C[C@@H]1O | 10 | 10 | – | – | – |
| O=C(O)CCC/C=C\C[C@@H]1[C@@H](/C=C/C2(COc3ccccc3)OCCO2)[C@H](O)C[C@@H]1O | – | – | – | Active | – |
| CCCCCC(/C=C/[C@@H]1[C@@H](C/C=C\CCCC(=O)OC)[C@@H](O)C[C@H]1O)(OC)OC | <0.1 | 0.1 | <0.1 | – | – |
| CCCCCC1(/C=C/[C@@H]2[C@@H](C/C=C\CCCC(=O)O)[C@@H](O)C[C@H]2O)OCCO1 | 1 | 5 | – | – | – |
| COC(=O)CCC/C=C\C[C@@H]1[C@@H](/C=C/C2(COc3ccc(F)cc3)OCCO2)[C@H](O)C[C@@H]1O | 10 | 10 | – | – | – |
| CCCCC[C@H](O)/C=C/[C@@H]1[C@@H](C/C=C\CCCC(=O)O)[C@@H](O)C[C@H]1O [DINOPROST] | – | – | – | – | 0.3 mg/day |
| CCCCCC1(/C=C/[C@@H]2[C@@H](C/C=C\CCCC(=O)OC)[C@@H](O)C[C@H]2O)OCC(C)(C)CO1 | <0.3 | <0.1 | – | – | – |
| NC(CO)(CO)CO.O=C(O)CCC/C=C\C[C@@H]1[C@@H](/C=C/C2(COc3ccccc3)OCCO2)[C@H](O)C[C@@H]1O | – | >10 | – | – | – |
| COC(=O)CCC/C=C\C[C@@H]1[C@@H](/C=C/C2(COc3ccccc3)OCCO2)[C@H](O)C[C@@H]1O | 100 | >10 | <0.1 | – | – |
| CCCCOC(=O)CCC/C=C\C[C@@H]1[C@@H](/C=C/C2(COc3ccccc3)OCCO2)[C@H](O)C[C@@H]1O | 30 | 10 | – | – | – |
| COC(=O)CCC/C=C\C[C@@H]1[C@@H](/C=C/C2(CCc3ccccc3)OCCO2)[C@H](O)C[C@@H]1O | 30 | >10 | – | – | – |
| O=C(O)CCC/C=C\C[C@@H]1[C@@H](/C=C/C2(COc3ccccc3)OCCO2)[C@H](O)C[C@@H]1O [ETIPROSTON] | 10 | 10 | 0.1 | – | – |
| CCCCCC1(CC[C@@H]2[C@@H](C/C=C\CCCC(=O)OC)[C@@H](O)C[C@H]2O)OCCO1 | <0.3 | 1 | – | – | – |
| COC(=O)CCC/C=C\C[C@@H]1[C@@H](CCC2(COc3ccccc3)OCCO2)[C@H](O)C[C@@H]1O | 10 | >10 | – | – | – |
| COC(=O)CCC/C=C\C[C@@H]1[C@@H](/C=C/C2(COc3cccc(C(F)(F)F)c3)OCCO2)[C@H](O)C[C@@H]1O | 10 | >10 | <0.1 | – | – |
| CCCCCC1(/C=C/[C@@H]2[C@@H](C/C=C\CCCC(=O)OC)[C@@H](O)C[C@H]2O)OCCCO1 | <0.3 | <0.1 | – | – | – |
